ChEMBL document CHEMBL4364256, “Design, synthesis and biological evaluation of antimicrobial diarylimine and -amine compounds targeting the interaction between the bacterial NusB and NusE proteins” (Eur J Med Chem, 2019)
Values after ≈ are worked out from the molar mass of the structure shown.

Key:
Acinetobacter baumannii = assay: Antimicrobial activity against Acinetobacter baumannii ATCC 19606 incubated for 20 hrs by microdilution method; assay type: functional; settings: ATCC 19606 = CIP 70.34 = JCM 6841, 20 h
How it was run: (§1)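 Broth microdilution MIC testing done following CLSI guidelines.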

Streptococcus pneumoniae = assay: Antimicrobial activity against Streptococcus pneumoniae ATCC 49619 incubated for 20 hrs by microdilution method; assay type: functional; settings: ATCC 49619, 20 h; how it was run: as §1
Staphylococcus aureus [1] = assay: microbe, parasite or virus in culture; settings: ATCC 25923, 20 h
Bacillus subtilis = assay: Inhibition of N-terminal LgBiT-fused Bacillus subtilis NusB expressed in Escherichia coli BL21(DE3)pLysS interaction with C- terminal SmBiT-fused Bacillus subtilis NusE expressed in Escherichia coli BL21(DE3)pLysS at 100 uM preincubated for 10 mins followed by NusE addition and measured after 10 mins by nano-glo luciferase assay relative to control
How it was run: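 NusB and NusE were mixed 1:1 at 1 µM in PBS, with compound at 100 µM. The read-out was percent inhibition of the NusB-NusE interaction.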

Pseudomonas aeruginosa = assay: Antimicrobial activity against Pseudomonas aeruginosa ATCC 27853 incubated for 20 hrs by microdilution method; assay type: functional; settings: ATCC 27853, 20 h; how it was run: as §1
Staphylococcus aureus [2] = assay: microbe, parasite or virus in culture; settings: ATCC 29213, 20 h
[3] = microbe, parasite or virus in culture; settings: Enterobacter cloacae, ATCC 13047, 20 h
Enterococcus faecium = assay: Antimicrobial activity against Enterococcus faecium ATCC 19433 incubated for 20 hrs by microdilution method; assay type: functional; settings: ATCC 19433, 20 h; how it was run: as §1

SMILES | MIC (Acinetobacter baumannii) | MIC (Streptococcus pneumoniae) | MIC (Staphylococcus aureus [1]) | inhibition (Bacillus subtilis) | MIC (Pseudomonas aeruginosa) | MIC (Staphylococcus aureus [2]) | MIC [3] | MIC (Enterococcus faecium)
O=[N+]([O-])c1ccc(O)c(CNc2cccc(O)c2)c1 | > 256 µg/mL | 128 µg/mL (≈ 492 µM) | 64 µg/mL (≈ 246 µM) | 66.7% | > 256 µg/mL | 128 µg/mL (≈ 492 µM) | > 256 µg/mL | > 256 µg/mL
C#Cc1cccc(/N=C/c2cc(OC)ccc2O)c1 | 128 µg/mL (≈ 509 µM) | > 256 µg/mL | > 256 µg/mL | 29.3% | > 256 µg/mL | > 256 µg/mL | > 256 µg/mL | > 256 µg/mL
C#Cc1cccc(NCc2cccc([N+](=O)[O-])c2)c1 | > 256 µg/mL | > 256 µg/mL | > 256 µg/mL | 33.1% | > 256 µg/mL | > 256 µg/mL | > 256 µg/mL | > 256 µg/mL
C#Cc1ccc(/N=C/c2cc([N+](=O)[O-])ccc2O)cc1 | > 256 µg/mL | 64 µg/mL (≈ 240 µM) | 4 µg/mL (≈ 15 µM) | 76.3% | > 256 µg/mL | 16 µg/mL (≈ 60.1 µM) | > 256 µg/mL | 128 µg/mL (≈ 481 µM)
O=[N+]([O-])c1ccc(O)c(/C=N/c2ccccc2O)c1 | 128 µg/mL (≈ 496 µM) | 64 µg/mL (≈ 248 µM) | 4 µg/mL (≈ 15.5 µM) | 57.7% | > 256 µg/mL | 16 µg/mL (≈ 62 µM) | > 256 µg/mL | > 256 µg/mL
C#Cc1cccc(/N=C/c2cc(C#N)ccc2O)c1 | > 256 µg/mL | 128 µg/mL (≈ 520 µM) | 32 µg/mL (≈ 130 µM) | 61.3% | > 256 µg/mL | 64 µg/mL (≈ 260 µM) | > 256 µg/mL | 256 µg/mL (≈ 1040 µM)
O=[N+]([O-])c1ccc(O)c(/C=N/C2CCCCC2)c1 | 256 µg/mL (≈ 1030 µM) | 16 µg/mL (≈ 64.4 µM) | 4 µg/mL (≈ 16.1 µM) | 68.3% | > 256 µg/mL | 8 µg/mL (≈ 32.2 µM) | > 256 µg/mL | > 256 µg/mL
O=[N+]([O-])c1ccc(O)c(/C=N/c2cccc3ccccc23)c1 | 128 µg/mL (≈ 438 µM) | 32 µg/mL (≈ 109 µM) | 4 µg/mL (≈ 13.7 µM) | 43.4% | > 256 µg/mL | 16 µg/mL (≈ 54.7 µM) | > 256 µg/mL | > 256 µg/mL
CO[C@H]1/C=C/O[C@@]2(C)Oc3c(C)c(O)c4c(O)c(c(/C=N/N5CCN(C)CC5)c(O)c4c3C2=O)NC(=O)/C(C)=C\C=C\[C@H](C)[C@H](O)[C@@H](C)[C@@H](O)[C@@H](C)[C@H](OC(C)=O)[C@@H]1C [RIFAMPIN] | 4 µg/mL (≈ 4.86 µM) | 0.0625 µg/mL (≈ 0.0759 µM) | 0.0125 µg/mL (≈ 0.0152 µM) | – | > 256 µg/mL | 0.0125 µg/mL (≈ 0.0152 µM) | > 256 µg/mL | 2 µg/mL (≈ 2.43 µM)
O=[N+]([O-])c1ccc(O)c(/C=N/c2ccc(C(F)(F)F)cc2)c1 | 256 µg/mL (≈ 825 µM) | 16 µg/mL (≈ 51.6 µM) | 8 µg/mL (≈ 25.8 µM) | 68.9% | > 256 µg/mL | 16 µg/mL (≈ 51.6 µM) | > 256 µg/mL | 256 µg/mL (≈ 825 µM)
C#Cc1cccc(/N=C/c2cc(F)ccc2O)c1 | 256 µg/mL (≈ 1070 µM) | 256 µg/mL (≈ 1070 µM) | 256 µg/mL (≈ 1070 µM) | 28.1% | 256 µg/mL (≈ 1070 µM) | > 256 µg/mL | > 256 µg/mL | > 256 µg/mL
C#Cc1ccccc1/N=C/c1cc([N+](=O)[O-])ccc1O | > 256 µg/mL | 32 µg/mL (≈ 120 µM) | 4 µg/mL (≈ 15 µM) | 71.4% | > 256 µg/mL | 16 µg/mL (≈ 60.1 µM) | > 256 µg/mL | > 256 µg/mL
C#Cc1cccc(NCc2ccccc2O)c1 | > 256 µg/mL | > 256 µg/mL | > 256 µg/mL | 20.3% | > 256 µg/mL | > 256 µg/mL | > 256 µg/mL | > 256 µg/mL
C#Cc1cccc(NCc2ccc([N+](=O)[O-])cc2O)c1 | 64 µg/mL (≈ 239 µM) | 16 µg/mL (≈ 59.6 µM) | 8 µg/mL (≈ 29.8 µM) | 48.2% | > 256 µg/mL | 8 µg/mL (≈ 29.8 µM) | > 256 µg/mL | 32 µg/mL (≈ 119 µM)
C#Cc1cccc(NCc2cccc([N+](=O)[O-])c2O)c1 | > 256 µg/mL | 256 µg/mL (≈ 954 µM) | 128 µg/mL (≈ 477 µM) | 64.5% | > 256 µg/mL | 16 µg/mL (≈ 59.6 µM) | > 256 µg/mL | > 256 µg/mL
O=[N+]([O-])c1ccc(O)c(/C=N/c2cccc(O)c2)c1 | > 256 µg/mL | 256 µg/mL (≈ 991 µM) | 16 µg/mL (≈ 62 µM) | 96.3% | > 256 µg/mL | 64 µg/mL (≈ 248 µM) | > 256 µg/mL | > 256 µg/mL
O=[N+]([O-])c1ccc(O)c(/C=N/c2cccc(C(F)(F)F)c2)c1 | 256 µg/mL (≈ 825 µM) | 32 µg/mL (≈ 103 µM) | 16 µg/mL (≈ 51.6 µM) | 56.2% | > 256 µg/mL | 64 µg/mL (≈ 206 µM) | 256 µg/mL (≈ 825 µM) | > 256 µg/mL
C#Cc1cccc(/N=C/c2cc(C(=O)OC)ccc2O)c1 | 64 µg/mL (≈ 229 µM) | 128 µg/mL (≈ 458 µM) | 128 µg/mL (≈ 458 µM) | 41.4% | 256 µg/mL (≈ 917 µM) | > 256 µg/mL | > 256 µg/mL | > 256 µg/mL
O=[N+]([O-])c1ccc(O)c(CNc2ccccc2)c1 | 256 µg/mL (≈ 1050 µM) | 64 µg/mL (≈ 262 µM) | 16 µg/mL (≈ 65.5 µM) | 4.6% | > 256 µg/mL | 32 µg/mL (≈ 131 µM) | > 256 µg/mL | 128 µg/mL (≈ 524 µM)
C#Cc1cccc(/N=C/c2ccc([N+](=O)[O-])cc2O)c1 | > 256 µg/mL | 128 µg/mL (≈ 481 µM) | 64 µg/mL (≈ 240 µM) | 46.7% | > 256 µg/mL | 256 µg/mL (≈ 961 µM) | > 256 µg/mL | > 256 µg/mL
O=C(O)c1cccc(NCc2cc([N+](=O)[O-])ccc2O)c1 | > 256 µg/mL | > 256 µg/mL | > 256 µg/mL | 50.8% | > 256 µg/mL | > 256 µg/mL | > 256 µg/mL | > 256 µg/mL
O=C(O)c1cccc(/N=C/c2cc([N+](=O)[O-])ccc2O)c1 | 64 µg/mL (≈ 224 µM) | 16 µg/mL (≈ 55.9 µM) | 4 µg/mL (≈ 14 µM) | 78.5% | > 256 µg/mL | 16 µg/mL (≈ 55.9 µM) | > 256 µg/mL | > 256 µg/mL
O=[N+]([O-])c1ccc(O)c(CNc2ccccc2O)c1 | 128 µg/mL (≈ 492 µM) | 64 µg/mL (≈ 246 µM) | 16 µg/mL (≈ 61.5 µM) | 81.5% | 256 µg/mL (≈ 984 µM) | 32 µg/mL (≈ 123 µM) | 256 µg/mL (≈ 984 µM) | 256 µg/mL (≈ 984 µM)
O=[N+]([O-])c1ccc(O)c(CNc2ccc(C(F)(F)F)cc2)c1 | 32 µg/mL (≈ 102 µM) | 16 µg/mL (≈ 51.2 µM) | 8 µg/mL (≈ 25.6 µM) | 54.1% | > 256 µg/mL | 8 µg/mL (≈ 25.6 µM) | 256 µg/mL (≈ 820 µM) | 32 µg/mL (≈ 102 µM)
C#Cc1cccc(NCc2cc(C(=O)OC)ccc2O)c1 | > 256 µg/mL | 8 µg/mL (≈ 28.4 µM) | 32 µg/mL (≈ 114 µM) | 57.1% | > 256 µg/mL | 16 µg/mL (≈ 56.9 µM) | > 256 µg/mL | 32 µg/mL (≈ 114 µM)
